Lmaj promast = inhibitors of Leishmania major promastigote growth | Leishmania major promastigotes, resazurin fluorescence viability | inhibition, % at 10 µM | 200,000 tested, 9% active; in the data active = inhibition above about 50%;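 note: promastigotes grown with compound for 44 hours at 28 °C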
PMI activator = increases human mannose-6-phosphate isomerase activity. P34949. purified human PMI, coupled resazurin fluorescence, 20 min; active compounds read high; 1 = vehicle control, 0 substrate-free wells. activation factor at 20 µM. 190,000 tested, 0.005% active. AID 1214;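 active = activation factor of 2 or more at 20 µM, relative to plate controls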
Target sequence (P34949 whole entry, looked up): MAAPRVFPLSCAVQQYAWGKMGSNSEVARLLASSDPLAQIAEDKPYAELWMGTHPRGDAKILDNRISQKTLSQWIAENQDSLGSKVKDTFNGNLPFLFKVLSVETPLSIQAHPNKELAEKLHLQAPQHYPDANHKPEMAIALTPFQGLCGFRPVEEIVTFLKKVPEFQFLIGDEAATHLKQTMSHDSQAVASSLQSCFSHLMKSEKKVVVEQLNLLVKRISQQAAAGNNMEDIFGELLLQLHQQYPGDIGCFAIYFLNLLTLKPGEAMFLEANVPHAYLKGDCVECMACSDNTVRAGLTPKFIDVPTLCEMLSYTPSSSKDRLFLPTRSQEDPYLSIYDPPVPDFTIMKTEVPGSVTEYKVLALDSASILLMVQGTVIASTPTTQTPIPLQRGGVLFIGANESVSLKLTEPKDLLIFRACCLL
WT yeast gro inh = growth inhibition of WT yeast, mitochondrial fusion screen. 190,000 tested, 2.1% active. inhibition, % at 10 µM. AID 1362. mitochondrial fusion phenotypic screen, WT strain; in the data active = inhibition above about 58%; tested in S. cerevisiae
PMI act hi M6P = increases human PMI activity with near-saturating mannose 6-phosphate; AID 1216; P34949; activation factor at 20 µM; 190,000 tested, 0.34% active; coupled PMI enzyme assay, resazurin fluorescence, 20 min; active compounds read high; 1 = untreated enzyme, 0 = substrate-free blank;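 active = activation factor of 2 or more at 20 µM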
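Test system: human phosphomannose isomerase with PGI, G6PDH, diaphorase coupling enzymes; amount: 15 ng/mL PMI; incubation: enzyme reaction with compound 20 min at room temperature; technique: resorufin fluorescence (Ex 544/Em 590 nm) from resazurin via diaphorase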
Diaph act CS = activates diaphorase or chemically reduces, flagging diaphorase assay artifacts. Diaphorase/resazurin coupled assay, resorufin fluorescence, 16 min; active compounds read high; 1 = vehicle wells, 0 = NADH-free wells. AID 1229. 190,000 tested, 0.005% active. activation factor at 20 µM;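 active = diaphorase activity raised at least twofold by the compound at 20 µM; inactive = activation factor below 2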
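Material: Purified diaphorase enzyme from Clostridium kluyveri | Buffer or medium: 50 mM HEPES pH 7.4 with 4.542 mM MgCl2, 0.005% Tween 20 | Times: 16 min enzyme reaction, ambient temperature | Signal: Red resorufin fluorescence at 544/590 nm excitation/emission | Measure: Increased resorufin signal from activators or reducing compounds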
Each line names hits and unclear results; the compound was inactive in the other large screens. Shown are actives, neighbours in structure and some others; about 10% of the full set was active somewhere.

CC(=O)c1c(C)[nH]c(C(=O)Nc2nc(-c3ccc(Cl)cc3)cs2)c1C	WT yeast gro inh 86
Cc1ccc(C)c(N(CC(=O)NC2CCCC2)C(=O)c2cc3cc4cccc(C)c4nc3s2)c1	none
COc1ccccc1N(C)S(=O)(=O)c1ccc(C(=O)OCC(=O)N(C)c2ccccc2)cc1	Lmaj promast 97
Cc1ccc(NC2c3ncccc3C(=O)N2Cc2ccco2)c(C)c1 (centres undefined)	none
O=S(=O)(Nc1ccc(O)c(Sc2nc3ccccc3s2)c1)c1cccc2ccccc12	WT yeast gro inh 69
CC1CCN(c2nc3ccc(C(=O)N4CCN(Cc5ccc6c(c5)OCO6)CC4)cc3s2)CC1	Lmaj promast 92
Cc1ccc(-c2csc3ncnc(SCC(=O)Nc4nnc(C)s4)c23)cc1	none
O=C(Nc1ccccc1N1CCOCC1)C1CCCCN1S(=O)(=O)c1ccccc1 (centres undefined)	none
NC(=O)CC(NC(=S)NCc1ccccc1)C(=O)O (centres undefined)	none
Cc1nn(-c2ccccc2)c(Cl)c1CN(C(=O)CCl)c1ccc(Cl)cc1	Lmaj promast 100
Cc1cccc(Nc2nc(N)c([N+](=O)[O-])c(N3CCCC(C)C3)n2)c1 (centres undefined)	WT yeast gro inh 93
CN(C)CCN(C)Cc1ccccc1Sc1cccc2ccccc12	Lmaj promast 100
Cc1ccc(S(=O)(=O)Nc2ccc(Cl)cc2C(=O)c2ccccc2)cc1	none
CC(Oc1ccc(Cl)cc1Cl)c1ccn[nH]1 (centres undefined)	none
COc1ccccc1C(=O)N/C(=C/c1cccc([N+](=O)[O-])c1)C(=O)Nc1cccc(C(=O)O)c1	none
S=C(Nc1cccc(Cl)c1)Nc1cccc2cnccc12	WT yeast gro inh 70
COc1ccc(C(=O)N/N=C/c2cccc3cccnc23)cc1	Lmaj promast 97.2
O=C(O)c1cccc(NC(=O)C23CC4CC(C2)CC(n2cnc(Cl)n2)(C4)C3)c1	none
COc1ccc(C(=O)N/N=C/C2CC=CCC2)cc1OC (centres undefined)	none
Cc1cc(C(=O)Nc2ccc3c(c2)OCCO3)c2ccccc2n1	none
C#CCN(C)CC/C=C1\c2ccccc2CSc2ccccc21	Lmaj promast 65, WT yeast gro inh 70
COc1cc(/C=N/n2cnnc2)ccc1OCCOc1ccccc1	none
Cc1ccc(Nc2nc(N)nc(CN3CCN(Cc4ccc5c(c4)OCO5)CC3)n2)cc1C	none
CSc1nc(-c2ccccc2)[nH]c(=S)c1C(C)=O	none
COc1ccc(N=C2NN=C(c3ccc4c(c3)OCCO4)CS2)cc1	none
Cc1ccc(S(=O)(=O)Nc2ccccc2/C=N/c2nc3ccccc3n2C(C)C)cc1	Lmaj promast 58
CCOC(=O)CSc1nc(C(C)(C)C)nc2ccccc12	none (no result: PMI activator, PMI act hi M6P, Diaph act CS)
CCCCNC(=O)c1ccc(NC(C)=O)c(Cl)c1	none
O=C(NC(=S)Nc1ccccc1N1CCCCC1)c1ccccc1	WT yeast gro inh 67
CCOC(=O)C1(CCOc2ccccc2)CCN(Cc2ccc(C)o2)CC1	Lmaj promast 74
COc1ccc(NC(=O)Cc2ccc(Cl)c(Cl)c2)cn1	none
CC[n+]1c(/C=C2/C=C(C)CC(C)C2)sc2ccccc21 (centres undefined)	Lmaj promast 100
COc1ccccc1N=CC1=C(O)CC(c2ccccc2)CC1=O (centres undefined)	none
CC(=O)Nc1ccc(C(=O)OCC(=O)c2ccc(C)c([N+](=O)[O-])c2)cc1	Lmaj promast 58
CN(C)CCNc1ccc(-c2nn(C)c(=O)c3ccccc23)cc1[N+](=O)[O-]	Lmaj promast 90
Cc1ccc(CN2CCN(Cc3ccc(O)cc3)CC2CCO)o1 (centres undefined)	none
Cc1nn2c(-c3cccc(NC(=O)c4ccco4)c3)nnc2c2ccccc12	Lmaj promast 101
COC(=O)c1c(NC(=O)C2(C)Cc3ccccc3C(=O)O2)sc2c1CCCC2 (centres undefined)	none
COc1cc(/C=N/n2cnnc2)ccc1OCc1ccccc1	Lmaj promast 80.3, WT yeast gro inh 64.2
CC1=CC(=O)C=C(C)C1=NOC(=O)c1cccc([N+](=O)[O-])c1	Lmaj promast 84
COc1cc(-c2n[nH]c(=S)n2-c2cc(C(F)(F)F)ccc2Cl)cc(OC)c1OC	none
COc1ccc(-n2nc([N+](=O)[O-])c(=NCc3ccc4c(c3)OCO4)n2O)cc1	Lmaj promast 97
Cc1[nH]c2ccccc2c1C(=O)COC(=O)c1ccc([N+](=O)[O-])s1	Lmaj promast 100, WT yeast gro inh 98
CCn1c(O)c(C2=c3ccccc3=NC2=O)c2cc(Br)ccc21	Lmaj promast 100, WT yeast gro inh 72
COc1ccc(OC)c(S(=O)(=O)N2c3cc(F)ccc3CCC2C)c1 (centres undefined)	Lmaj promast 100
CN1CCN(c2ccc(NC(=O)c3ccc(-c4ccc(Br)cc4)o3)cc2)CC1	Lmaj promast 99.2
Cc1cc(C)nc(N2CCCC(C(=O)NCCC3=CCCCC3)C2)n1 (centres undefined)	none
CN1CCC(Oc2ccccc2Sc2ccccc2)CC1	Lmaj promast 100
Cc1ccc(CN2CCN(Cc3ccccc3C(F)(F)F)CC2)cc1	none
Cc1cccc(OCC(O)Cn2c(=N)n(CCN3CCCCC3)c3ccccc32)c1 (centres undefined)	Lmaj promast 100.4
c1ccc2c(Nc3ccc4c(c3)OCCO4)c3c(nc2c1)CCC3	Lmaj promast 88
O=C(Nc1cc(Oc2ccccc2)cc([N+](=O)[O-])c1)C12CC3CC(C1)CC(n1cnc(Cl)n1)(C3)C2	Lmaj promast 80.1
COc1ccc(/C=C2\SC(=O)N=C2N)cc1	Lmaj promast 56.6
Cc1cc(C)cc(NC(=O)c2oc3ccccc3c2COc2ccccc2)c1	Lmaj promast 89
FC(F)(F)c1cc(-c2ccco2)nc(NCc2cccs2)n1	none
COc1ccc(-c2cc(C(=O)Nc3cccc(S(=O)(=O)NCc4ccco4)c3)c3ccccc3n2)cc1OC	Lmaj promast 72
Cc1cnc(C(=O)OCC(=O)NC(C)CCc2ccccc2)cn1 (centres undefined)	none
Cc1cc(N2CCCCC2)nc2ccc(NC(=O)c3ccc(Br)o3)cc12	Lmaj promast 94
COc1cccc(/C=C/C(=O)c2ccc[nH]2)c1	Lmaj promast 100.2
C=CCOC(=O)c1cc(-c2ccc(/C=C3\C(=O)NC(=O)C(C#N)=C3C)o2)ccc1Cl	Lmaj promast 86
COCCn1c(SCC(=O)Nc2ccc(S(=O)(=O)N(C)C)cc2)nc2ccccc21	none
